# Scp1 inh: blocks human Scp-1 phosphatase activity. Q9GZU7. Recombinant Scp1, phosphopeptide, malachite green phosphate absorbance. inhibition, % at 20 µM. 340,000 tested, 0.88% active. AID 493091;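 active = inhibition above about 50% at 20 µM, limit read from the data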
# Target sequence (Q9GZU7 76-261 limits assumed): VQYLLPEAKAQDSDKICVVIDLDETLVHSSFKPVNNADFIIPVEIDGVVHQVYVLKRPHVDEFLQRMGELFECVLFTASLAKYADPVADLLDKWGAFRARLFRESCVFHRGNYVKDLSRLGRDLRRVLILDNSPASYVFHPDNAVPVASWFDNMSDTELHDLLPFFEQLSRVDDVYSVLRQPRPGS
#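 System: SCP-1 catalytic domain; Reagent: Phospho 17-mer peptide substrate; Doses: one concentration, 20 µM, with 1.0% DMSO; Incubation: 45 min room-temperature reaction, 5 min colour, 30 min stabiliser; Signal: Phosphate-binding colour reagent, absorbance read at 630 nm.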
# SUMO1 PPI mod: SUMO1-SIM interaction modulation | P63165 | SUMO1 binding to a labelled peptide, TR-FRET, 1 h | inhibition, % at 20 µM | 360,000 tested, 0.33% active | AID 602429; in the data active = inhibition above about 37%
# Target sequence (P63165 whole entry, looked up): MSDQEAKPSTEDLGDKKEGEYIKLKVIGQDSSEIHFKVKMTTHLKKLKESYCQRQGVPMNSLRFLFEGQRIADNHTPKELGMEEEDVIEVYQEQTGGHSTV
# LMPTP inh: blocks human LMPTP phosphatase | P24666 | recombinant LMPTP-A, OMFP fluorogenic substrate, fluorescence intensity | inhibition, % at 20 µM | 360,000 tested, 0.22% active | AID 651560;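 active = compounds that cut the enzyme signal by at least half of the control window in the single-dose screen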
# Target sequence (P24666 whole entry, looked up): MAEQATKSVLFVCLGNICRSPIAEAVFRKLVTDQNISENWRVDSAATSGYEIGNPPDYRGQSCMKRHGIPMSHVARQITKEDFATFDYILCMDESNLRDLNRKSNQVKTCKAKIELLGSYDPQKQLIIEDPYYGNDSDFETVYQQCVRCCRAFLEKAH
#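 Test system: LMPTP-A, protein tyrosine phosphatase of low molecular weight; Input: 0.625 nM enzyme; Incubation: 50 min dark incubation at room temperature; Signal: endpoint fluorescence intensity from OMFP dephosphorylation; Read-out basis: % inhibition versus control wells.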
# GRK2 aptamer HTS: inhibitors of human GRK2 displacing RNA aptamer. P25098. bead flow cytometry, FAM-aptamer displacement from GRK2. inhibition of aptamer binding, % at 10 µM. 330,000 tested, 0.59% active. AID 488847;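 active = inhibition of aptamer binding above 40%, roughly 3 SD of noise, on plates passing a quality check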;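 note: median bead fluorescence of bound FAM aptamer so fluorescent compounds give negative values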
# DNMT1 inh: blocks human DNA methyltransferase DNMT1 | inhibition (reported as % activation of signal), % at 10 µM | P26358 | DNMT1 molecular beacon, Hinp1I cleavage, fluorescence | 360,000 tested, 0.83% active; in the data active = inhibition above about 50%
# STEP block: inhibitors of human striatal-enriched phosphatase STEP. inhibition, % at 20 µM. recombinant STEP, OMFP fluorogenic substrate, fluorescence. 360,000 tested, 0.25% active. AID 588621;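 active = inhibition at 20 µM, scaled per plate between control wells, above about 37%, limit read from the data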
#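 Also added – OMFP at 25 µM · Test system – STEP tyrosine phosphatase · Technique – FITC-channel fluorescence of OMFP product · Schedule – 20 min at room temperature, dark · Evaluation – control-normalized % inhibition with plate pattern correction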
# DNMT1 inh conf: DNMT1 inhibition confirmation, single concentration | shares compounds with DNMT1 inh | DNMT1 molecular beacon HinP1I cleavage, fluorescence | inhibition, % at 10 µM | 2,300 tested, 8% active | AID 602385;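 active = average inhibition of at least 30% in the single-concentration confirmation test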
# Beacon interf: counter-screen for DNMT1 inhibitors: spectral interference; DNMT1 molecular beacon spectral interference counterscreen, fluorescence 485/520; shares compounds with DNMT1 inh; activation (fluorescence interference), % at 10 µM; 2,300 tested, 1% active;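 active = activation of at least 30% at 10 µM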;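 note: DNMT1 catalytic domain with a HinP1I cleavage step and a FAM/dabcyl DNA beacon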
# Hits are given with their value; 0 = inactive; - = no result shown. In the library only some 2.2% were active in any assay of this set; here they are far more common.
SMILES,Scp1 inh,SUMO1 PPI mod,LMPTP inh,GRK2 aptamer HTS,DNMT1 inh,STEP block,DNMT1 inh conf,Beacon interf
CC(C)C[C@@H]1CN(CCCC[C@H]2CNC(=O)C(=O)N2CCC2CCCCC2)C(=O)C(=O)N1CCc1ccc(O)cc1,-,0,0,-,-,-,-,-
O=C(C[n+]1cccc(C(=O)Nc2ccccc2)c1)c1ccc(Cl)cc1,-,0,0,-,-,-,-,-
COc1ccc(-c2cc(C(=O)Nc3cc(Cl)ccc3O)no2)cc1,0,0,66,0,54,0,0,0
CCOc1ccc(CCNc2ccc3nnc(-c4ccccc4)n3n2)cc1OCC,0,0,0,0,0,0,-,-
COc1cc(NC(C)CCCNC(C)C)c2ncccc2c1OC (stereo not drawn),0,0,0,-,0,0,-,-
CCC(=O)N1Cc2cc(C(=O)Nc3nccs3)nc(-c3cccc(-c4ccccc4OC)c3)c2[C@@H]1CCO,-,0,0,-,-,-,-,-
CC(C)C[C@H]1CN=C(Nc2ccccc2)N1CCC1CCCCC1,0,0,0,0,0,0,-,-
O=[N+]([O-])c1ccc(-c2cc(-c3ccc(Cl)cc3)n[nH]2)cc1,0,46.9,0,0,91.0,0,0,0
COc1ccc2[nH]cc(CCNC(=O)Cc3c(F)cccc3Cl)c2c1,0,0,0,0,72,0,0,0
O=C(N/N=C/c1cc([N+](=O)[O-])ccc1O)c1ccc(COc2ccc3c(c2)CCC3)o1,81,0,69,0,72,90,0,0
C=C(C)[C@@H]1CC[C@]2(C(=O)O)CC[C@]3(C)C(CCC4[C@@]5(C)CC[C@H](O)C(C)(C)C5CC[C@]43C)C12 (stereo partly drawn),0,0,0,0,60.1,0,0,0
COc1ccc(NS(=O)(=O)c2cccc(C(=O)N/N=C/c3ccc4c(c3)OCCO4)c2)cc1,0,0,0,0,59.6,0,0,0
NC(=O)CC(NC(=O)Cc1cccc2ccccc12)c1ccc(NCCOc2ccccc2)c([N+](=O)[O-])c1 (stereo not drawn),0,0,0,0,51,0,0,0
COC(=O)CN1C(=O)[C@H]2[C@@H](c3ccc(C)o3)N3C(=O)CN(CCO)C(=O)[C@@]3(C)[C@H]2C1=O,0,0,0,0,103,0,0,0
CC(=O)NC(c1cccc(F)c1)c1nc(-c2cc(F)cc(Cl)c2)cs1 (stereo not drawn),-,0,0,-,59,0,0,0
CCCC(=O)c1ccc(OCc2cn(CC(=O)c3ccc(O)cc3)nn2)cc1,0,0,0,-,52,0,0,0
CCCc1c(C)[nH]c2ccc(C(=O)O)cc2c1=S,0,96,0,-,93,0,0,0
C[C@@H]1CN([C@H](C)CO)C(=O)CCCn2nncc2CO[C@H]1CN(C)S(=O)(=O)c1ccccc1F,-,0,0,-,0,0,-,-
Cc1noc(C)c1COc1ccc(C(=O)NNC(=O)c2ccccc2F)cc1,0,0,0,0,0,0,-,-
O=c1c(Cl)c(N/N=C/c2ccc(Cl)cc2)cnn1-c1ccccc1,0,0,54,0,80,0,0,0
CCC(=O)N(c1nnc(SC(C)C(=O)Nc2ccc(N3CCOCC3)cc2)s1)C1CC1 (stereo not drawn),-,0,0,-,0,0,-,-
CC(OC(=O)C1=COCCO1)C(=O)NC1CCCCC1 (stereo not drawn),-,0,0,-,0,0,-,-
Nc1ncnc2c1ncn2[C@@H]1O[C@H](CO)C[C@@H]1O,-,-,-,0,-,-,-,-
NC(=S)N/N=C/c1coc2c(ccc3ccccc32)c1=O,0,0,0,0,55,0,0,0
O=C(CNC(=O)c1cc(-c2ccccc2)nn1-c1ccccc1)Nc1ccccc1Br,0,0,0,-,0,0,-,-
SMILES,Scp1 inh,SUMO1 PPI mod,LMPTP inh,GRK2 aptamer HTS,DNMT1 inh,STEP block,DNMT1 inh conf,Beacon interf
CN(c1cccc(F)c1)c1cc2c(c3c1ccn3C)C1CCC2O1 (stereo not drawn),-,0,0,-,0,0,-,-
CNc1cccc(-c2cc(OC)ccc2OC)n1,-,0,0,-,0,0,-,-
CC(=O)NN1C(=O)/C(=C/c2ccc(Br)o2)SC1=S,0,0,0,0,88,0,0,0
CC1(C)Cc2c(C#N)c(NCCCO)nc(-c3ccccc3)c2CO1,0,0,0,0,65.5,0,0,0
N#Cc1c(SCC(=O)Nc2nncs2)sc2c(O)cc(=O)[nH]c12,80.9,0,0,41.0,70.8,0,0,0
CC(C)(C)OC(=O)NCc1ccc(NC(=O)c2nc[nH]c2C(=O)NCCCNC(=O)c2[nH]cnc2C(=O)Nc2ccc(CNC(=O)OC(C)(C)C)cc2)cc1,0,0,0,0,60,0,0,0
O=C(Nc1ccc2oc(-c3ccccc3F)nc2c1)c1cncc(Br)c1,0,0,0,0,62,0,0,0
COc1cc(/C=C(/C#N)c2nc3ccccc3[nH]2)ccc1OCC(=O)Nc1ccccc1C(C)C,0,0,0,0,0,0,-,-
Cc1cn(C2CCCCO2)c(=O)nc1NO (stereo not drawn),0,0,0,-,0,0,-,-
C[C@@H]1CN([C@@H](C)CO)C(=O)c2cc(C#Cc3ccccc3)cnc2O[C@H]1CN(C)C(=O)c1ccccc1F,-,0,0,-,0,0,-,-
CC1(C)CC(=O)C=C(c2n[nH]nc2C2CCCCC2)C1,-,0,0,-,0,0,-,-
O=C1CN(c2nc(-c3ccccc3)c3ccccc3n2)c2ccccc2N1,0,0,0,0,61,0,0,0
Cc1ccc(Sc2ccc(/C=C3/C(=O)NN(c4ccccc4)C3=O)o2)cc1,0,0,0,0,65.1,0,0,0
CC1Sc2ccc(S(=O)(=O)CCC(=O)N3CCCC3)cc2NC1=O (stereo not drawn),0,0,0,0,0,0,-,-
O=C(CCN1CCN(c2ccccc2)CC1)N/N=C/c1ccc(O)c(O)c1O,0,0,67,-,79,0,0,0
Cc1ccc(C(=O)CCC(=O)OCC(=O)Nc2ccc3[nH]c(=O)[nH]c3c2)cc1,0,0,0,0,0,0,-,-
COc1cccc(-c2cc3nc(NCc4ccccc4F)n(C)c(=O)c3s2)c1,-,0,0,-,0,0,-,-
COc1ccccc1-c1ccc([C@@H]2C[C@H]3[C@H](CON3C)CN2C(=O)c2ccc(-c3ccccc3)cc2)cc1,-,0,0,-,0,0,-,-

# High-throughput results as filed in PubChem.
